The IC50 is the midpoint of a concentration-inhibition curve.

Here are results for three compounds from ChEMBL document CHEMBL1141790, “Sodwanone S, a triterpene from the marine sponge Axinella weltneri” (J Nat Prod, 2005).

What all share (format): functional, cell-based
Experiment [1] deals with HeLa. The experiment can be described thus: Cytotoxicity against human HeLa cells by SRB assay. In a few lines: (§1)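 Compounds were run across a panel of 13 human tumor cell lines. Potency is expressed as IC50 in μg/mL.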
For experiment [2], the system named is LoVo. Put plainly: Cytotoxicity against human doxorubicin-resistant LoVo cells by SRB assay. Summed up: as §1
On the technique in general: The SRB assay estimates cell density from bound dye.

The subject of another experiment is HT-29. Put plainly: Cytotoxicity against human HT-29 cells by SRB assay. Summed up:
as §1

The nature of experiment [3]: Cytotoxicity against human ecteinascidin-743-resistant IGROV cells by SRB assay. In a few lines:
as §1

The subject of the next experiment is DU-145. Put plainly: Cytotoxicity against human DU145 cells by SRB assay. In a few lines: as §1
Experiment [4] relates to HeLa. The experiment can be described thus: Cytotoxicity against human aplidine-resistant HeLa cells by SRB assay. Summed up:
as §1

The nature of experiment [5]: Cytotoxicity against human IGROV cells by SRB assay. Summed up:
as §1

The next experiment concerns PANC-1. Put plainly: Cytotoxicity against human PANC1 cells by SRB assay. In a few lines: as §1
For the next experiment, the system named is A549. The experiment can be described thus: Cytotoxicity against human A549 cells by SRB assay. Summed up:
as §1

In a further experiment the test system is SK-MEL-28. The experiment can be described thus: Cytotoxicity against human SK-MEL-28 cells by SRB assay. In a few lines: as §1
Experiment [6] relates to LoVo. Put plainly: Cytotoxicity against human LoVo cells by SRB assay. In a few lines: as §1
A further experiment concerns SK-BR-3. The experiment can be described thus: Cytotoxicity against human SKBR3 cells by SRB assay. In a few lines: as §1
The test system of a further experiment is LNCaP. The experiment can be described thus: Cytotoxicity against human LNCAP cells by SRB assay. Summed up: as §1

≈ marks a conversion by molar mass, not a printed value.

As to `CC1=C(CC[C@H]2[C@]3(C)CCC(=O)C(C)(C)O[C@H]3CC[C@]2(C)O)[C@@]2(C)CCC(=O)C(C)(C)C2=C(O)C1=O` [SODWANONE A], the IC50 in the experiment with HeLa [1] is 2.1 µg/mL (≈ 4.19 µM); in the experiment on LoVo [2] it was 0.3 µg/mL (≈ 0.599 µM); with HT-29 it was above 10 µg/mL; in [3] it was 0.068 µg/mL (≈ 0.136 µM); with DU-145, 1.8 µg/mL (≈ 3.6 µM); in the experiment with HeLa [4] it was 2.9 µg/mL (≈ 5.79 µM). Besides, the half-maximal inhibitory concentration (IC50) in experiment [5] was 1.7 µg/mL (≈ 3.4 µM); with PANC-1, 0.7 µg/mL (≈ 1.4 µM); in the experiment with A549, 3.5 µg/mL (≈ 6.99 µM); with SK-MEL-28, 7.5 µg/mL (≈ 15 µM); with LoVo [6], 8.5 µg/mL (≈ 17 µM); with SK-BR-3, above 10 µg/mL. Moreover, half-maximal inhibition in the experiment with LNCaP (IC50) was put at 3.8 µg/mL (≈ 7.59 µM).

Consider `CC1=C(CC[C@@H]2[C@@]3(CC[C@@H]4OC(C)(C)C(=O)CC[C@]42C)CO3)[C@@]2(C)CCC(=O)C(C)(C)C2=C(O)C1=O` [SODWANONE G], for which the IC50 in the experiment on HeLa [1] is 5.4 µg/mL (≈ 10.8 µM); in the experiment on LoVo [2] it was 2.7 µg/mL (≈ 5.41 µM); in the experiment on HT-29, above 10 µg/mL; in [3], 2.7 µg/mL (≈ 5.41 µM); with DU-145, above 10 µg/mL; in the experiment with HeLa [4], 4.2 µg/mL (≈ 8.42 µM). Besides, the 50% inhibitory concentration (IC50) in experiment [5] was 5 µg/mL (≈ 10 µM); in the experiment on PANC-1 it was 3.1 µg/mL (≈ 6.22 µM); with A549, above 10 µg/mL; with SK-MEL-28, above 10 µg/mL; in the experiment with LoVo [6], above 10 µg/mL; in the experiment on SK-BR-3, above 10 µg/mL. Moreover, half-maximal inhibition in the experiment with LNCaP (IC50) was put at 4.3 µg/mL (≈ 8.62 µM).

As for `C[C@H]1CC[C@@H]2OC(C)(C)[C@@H](O)CC=C2[C@@]1(C)CC[C@H]1[C@]2(C)CCC(=O)C(C)(C)O[C@H]2CC[C@]1(C)O` [SODWANONE S], the IC50 with HeLa [1] is above 10 µg/mL; with LoVo [2], 3.3 µg/mL (≈ 6.72 µM); in the experiment on HT-29 it was above 10 µg/mL; in [3] it was 4.7 µg/mL (≈ 9.58 µM); with DU-145 it was above 10 µg/mL; in the experiment with HeLa [4], above 10 µg/mL. Further, the IC50 was above 10 µg/mL in experiment [5]; 4.1 µg/mL (≈ 8.35 µM) in the experiment with PANC-1; above 10 µg/mL with A549; 6.5 µg/mL (≈ 13.2 µM) with SK-MEL-28; 6.9 µg/mL (≈ 14.1 µM) in the experiment on LoVo [6]; 3.8 µg/mL (≈ 7.74 µM) in the experiment on SK-BR-3. The compound further gave an IC50 with LNCaP of 5 µg/mL (≈ 10.2 µM).
